The target of experiment [1] is T1, Toll-like receptor 7 (Homo sapiens, UniProt Q9NYK1).
T1 sequence (Q9NYK1 whole entry): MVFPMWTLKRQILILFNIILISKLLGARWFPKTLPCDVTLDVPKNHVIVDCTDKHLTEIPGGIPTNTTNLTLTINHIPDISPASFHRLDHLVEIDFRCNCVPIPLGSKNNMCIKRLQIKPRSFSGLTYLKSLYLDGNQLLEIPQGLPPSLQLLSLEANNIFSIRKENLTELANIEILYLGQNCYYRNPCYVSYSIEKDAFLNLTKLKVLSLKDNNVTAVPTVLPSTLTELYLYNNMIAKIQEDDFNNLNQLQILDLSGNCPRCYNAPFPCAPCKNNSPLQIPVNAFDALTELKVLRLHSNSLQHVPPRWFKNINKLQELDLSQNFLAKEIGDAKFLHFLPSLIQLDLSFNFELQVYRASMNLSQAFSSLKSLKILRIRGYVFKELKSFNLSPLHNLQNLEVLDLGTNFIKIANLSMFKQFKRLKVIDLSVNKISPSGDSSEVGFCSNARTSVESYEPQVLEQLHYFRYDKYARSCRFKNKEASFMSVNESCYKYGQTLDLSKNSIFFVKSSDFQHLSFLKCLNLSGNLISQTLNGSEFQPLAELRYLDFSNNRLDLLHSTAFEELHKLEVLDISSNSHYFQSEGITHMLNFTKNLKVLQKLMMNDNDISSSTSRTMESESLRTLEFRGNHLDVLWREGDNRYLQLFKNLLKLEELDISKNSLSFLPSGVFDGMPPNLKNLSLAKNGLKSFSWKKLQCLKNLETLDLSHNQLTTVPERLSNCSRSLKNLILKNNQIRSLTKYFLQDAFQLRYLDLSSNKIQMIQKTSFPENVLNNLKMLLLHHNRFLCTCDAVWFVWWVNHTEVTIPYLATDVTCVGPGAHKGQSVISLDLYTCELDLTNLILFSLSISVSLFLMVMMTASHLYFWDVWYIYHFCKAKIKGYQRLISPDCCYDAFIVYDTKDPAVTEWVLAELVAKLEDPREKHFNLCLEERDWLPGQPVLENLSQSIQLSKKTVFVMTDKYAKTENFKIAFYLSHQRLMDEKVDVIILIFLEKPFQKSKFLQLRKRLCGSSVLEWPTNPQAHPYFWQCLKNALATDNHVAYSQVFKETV
Put plainly: Antagonist activity at TLR7 expressed in HEK293 cells co-transfected with NF-kappaB/sAP gene assessed as inhibition of 1 ug/ml of gardiquimod-induced NF-kappaB activation by reporter gene assay. The experiment is classed as functional, cell-based. The essentials:
(§1)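 HEK-Blue-7 cells (HEK293 stably carrying TLR7 plus NF-κB/AP-1-driven secreted alkaline phosphatase), kept in selection medium with zeocin and normocin. Seeded at ~10⁵ cells/mL and grown to confluency, then stimulated with gardiquimod 1 μg/mL while serially diluted compounds were added at the same time (highest 250 μM). Incubated overnight; supernatant sAP read with chromogen at 620 nm; duplicates or quadruplicates.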

A further experiment concerns the target T2, Toll-like receptor 8 (Homo sapiens, UniProt Q9NR97).
T2 sequence (Q9NR97 whole entry): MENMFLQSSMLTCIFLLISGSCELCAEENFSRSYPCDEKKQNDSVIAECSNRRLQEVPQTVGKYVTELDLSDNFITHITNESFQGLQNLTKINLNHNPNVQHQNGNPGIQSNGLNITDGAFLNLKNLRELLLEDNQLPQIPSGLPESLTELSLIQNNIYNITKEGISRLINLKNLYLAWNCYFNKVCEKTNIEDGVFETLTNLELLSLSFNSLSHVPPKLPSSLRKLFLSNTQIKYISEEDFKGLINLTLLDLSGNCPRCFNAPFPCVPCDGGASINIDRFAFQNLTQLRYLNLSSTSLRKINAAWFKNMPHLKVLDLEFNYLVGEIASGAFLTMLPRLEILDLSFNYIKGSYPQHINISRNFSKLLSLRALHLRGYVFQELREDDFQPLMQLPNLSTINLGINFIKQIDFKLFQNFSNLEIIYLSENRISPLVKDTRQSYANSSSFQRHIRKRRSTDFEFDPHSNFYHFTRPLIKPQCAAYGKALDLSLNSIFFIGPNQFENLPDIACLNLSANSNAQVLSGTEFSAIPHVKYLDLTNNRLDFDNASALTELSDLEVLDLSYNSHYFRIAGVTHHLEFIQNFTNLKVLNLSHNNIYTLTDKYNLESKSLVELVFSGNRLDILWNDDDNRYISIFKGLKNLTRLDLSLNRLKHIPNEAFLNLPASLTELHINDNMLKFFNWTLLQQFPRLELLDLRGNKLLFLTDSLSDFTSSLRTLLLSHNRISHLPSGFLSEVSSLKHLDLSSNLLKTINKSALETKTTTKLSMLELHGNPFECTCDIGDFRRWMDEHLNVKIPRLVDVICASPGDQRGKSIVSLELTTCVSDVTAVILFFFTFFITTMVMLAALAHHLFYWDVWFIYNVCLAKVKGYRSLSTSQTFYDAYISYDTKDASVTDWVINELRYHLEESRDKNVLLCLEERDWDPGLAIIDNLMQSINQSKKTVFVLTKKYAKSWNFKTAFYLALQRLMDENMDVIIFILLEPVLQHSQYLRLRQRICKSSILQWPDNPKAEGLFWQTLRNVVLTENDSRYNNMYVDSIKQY
Put plainly: Antagonist activity at TLR8 expressed in HEK293 cells co-transfected with NF-kappaB/sAP gene assessed as inhibition of CL075-induced NF-kappaB activation by reporter gene assay. The experiment is classed as functional, cell-based.

Experiment [2] addresses T3, Toll-like receptor 7 (Homo sapiens) (UniProt Q9NYK1).
T3 sequence (whole entry): T1 sequence (Q9NYK1 whole entry)
The experiment in a line: Antagonist activity at TLR7 expressed in HEK293 cells co-transfected with NF-kappaB/sAP gene assessed as inhibition of gardiquimod-induced NF-kappaB activation at 250 uM by reporter gene assay. The experiment is classed as functional, cell-based. In short, it runs like this:
as §1

For experiment [3], the target named is T1, Toll-like receptor 7. Put plainly: Antagonist activity at TLR7 expressed in HEK293 cells co-transfected with NF-kappaB/sAP gene assessed as inhibition of 250 ng/ml of gardiquimod-induced NF-kappaB activation by reporter gene assay.
Experiment [4] concerns the target Toll-like receptor 8 (Homo sapiens) (UniProt Q9NR97). Put plainly: Antagonist activity at TLR8 expressed in HEK293 cells co-transfected with NF-kappaB/sAP gene assessed as inhibition of CL075-induced NF-kappaB activation at 250 uM by reporter gene assay.

Activity calls are given as the source filed them. No cut-off for these calls is given here.

As to `CCCCCCCCCc1nc2c3ccccc3ncc2n1Cc1ccc(OC)cc1`, at Toll-like receptor 7 [1], the half-maximal inhibitory concentration (IC50) is 19.4 µM. `C#CCn1c(CNCC)nc2c3ccccc3ncc21`: the IC50 was 28.1 µM at Toll-like receptor 8 and 26.1 µM on Toll-like receptor 7 [1]. Regarding `CC(C)(O)Cn1c(-c2ccccc2)nc2c3ccccc3ncc21`, the IC50 at Toll-like receptor 8 was found to be 38.4 µM. Also, the inhibition entry in experiment [2] was “inactive”. `COc1ccc(Cn2c(-c3ccccc3)nc3c4ccccc4[n+](Cc4ccc(OC)cc4)cc32)cc1`: the IC50 came to 4.55 µM at Toll-like receptor 8, 2.79 µM on Toll-like receptor 7 [1] and 0.82 µM on Toll-like receptor 7 [3]. In the case of `COc1ccc(Cn2c(C3CCCCC3)nc3c4ccccc4ncc32)cc1`, the IC50 on Toll-like receptor 8 was 40 µM; on Toll-like receptor 7 [1], 19.9 µM. Take `OCCCn1c(-c2ccccc2)nc2c3ccccc3ncc21`: on Toll-like receptor 8, the IC50 worked out at 37.2 µM. Further, the inhibition entry in experiment [2] is “inactive”.

With `CCNCc1nc2c3ccccc3nc(NC(=O)c3ccccc3)c2n1CC(C)(C)O`, the half-inhibitory concentration (IC50) at Toll-like receptor 8 came to 21.2 µM. Moreover, the inhibition result in experiment [2] was “inactive”. On to `CCCCCCCCCc1nc2c3ccccc3ncc2n1CC(C)(C)O`, for which the IC50 on Toll-like receptor 7 [1] was 14.4 µM.

Take `C#CCn1c(-c2ccccc2)nc2c3ccccc3ncc21`: the values for the IC50 on Toll-like receptor 8 and on Toll-like receptor 7 [1] were 13.7 µM and 14.8 µM, respectively. `COc1ccc(Cn2c(-c3ccccc3)nc3c4ccccc4ncc32)cc1`: the inhibition entry in experiment [4] and in experiment [2] was “inactive” in each case. Turning to `CCNCc1nc2c3ccccc3ncc2n1Cc1ccc(OC)cc1`, the IC50 amounted to 59.6 µM at Toll-like receptor 8 and 28 µM at Toll-like receptor 7 [1]. Turning to `CCNCc1nc2c3ccccc3[n+]([O-])cc2n1CC(C)(C)O`, on Toll-like receptor 8, the IC50 is 46.5 µM. The inhibition entry in experiment [2] is “inactive”.

In the case of `C#CCn1c(CCCCCCCCC)nc2c3ccccc3ncc21`, the values for the IC50 on Toll-like receptor 8 and at Toll-like receptor 7 [1] were 10.1 µM and 8.58 µM, respectively. On to `OCCCn1c(C2CCCCC2)nc2c3ccccc3ncc21`, for which the IC50 on Toll-like receptor 8 came out at 20.3 µM. Further, in experiment [2], the inhibition result was “inactive”. `CCNCc1nc2c3ccccc3ncc2n1CCCO`: the inhibition result in experiment [4] and in experiment [2] was “inactive” each time. On to `CCCCCCCCCc1nc2c3ccccc3ncc2n1CCCO`, for which the IC50 on Toll-like receptor 8 amounted to 4.81 µM. Besides, the inhibition entry in experiment [2] is “inactive”. Turning to `Cn1c(C2CCCCC2)nc2c3ccccc3ncc21`, the results for the IC50 at Toll-like receptor 8 and on Toll-like receptor 7 [1] were 24.3 µM and 22 µM, respectively. `CCNCc1nc2c3ccccc3ncc2n1C`: the IC50 on Toll-like receptor 7 [1] was 30.4 µM.

On to `Cn1c(-c2ccccc2)nc2c3ccccc3ncc21`, for which the results for the IC50 on Toll-like receptor 8 and on Toll-like receptor 7 [1] were 25.8 µM and 21.6 µM, respectively. With `CCCCCCCCCc1nc2c3ccccc3ncc2n1C`, the IC50 on Toll-like receptor 7 [1] amounted to 10.1 µM. Regarding `CC(C)(O)Cn1c(C2CCCCC2)nc2c3ccccc3ncc21`, on Toll-like receptor 8, the IC50 was 38.7 µM. Moreover, in experiment [2], the inhibition result was “inactive”. As to `C#CCn1c(C2CCCCC2)nc2c3ccccc3ncc21`, the values for the half-maximal inhibitory concentration (IC50) on Toll-like receptor 8 and at Toll-like receptor 7 [1] were 21.1 µM and 21.9 µM, respectively.

The record behind these values is ChEMBL document CHEMBL1795244, “Preliminary evaluation of a 3H imidazoquinoline library as dual TLR7/TLR8 antagonists” (Bioorg Med Chem, 2011).
